From ChEMBL document CHEMBL2069238, “Discovery of potent and selective rhodanine type IKKβ inhibitors by hit-to-lead strategy” (Bioorg Med Chem Lett, 2012)

How the values were obtained:
[1] = target: T1, Inhibitor of nuclear factor kappa-B kinase subunit beta (Homo sapiens, UniProt O14920); assay: Inhibition of IKKbeta using 5FAM-GRHDSGLDSMK-NH2 as substrate incubated for 10 mins prior to substrate addition by IMAP-TR-FRET assay
T1 sequence (O14920 whole entry): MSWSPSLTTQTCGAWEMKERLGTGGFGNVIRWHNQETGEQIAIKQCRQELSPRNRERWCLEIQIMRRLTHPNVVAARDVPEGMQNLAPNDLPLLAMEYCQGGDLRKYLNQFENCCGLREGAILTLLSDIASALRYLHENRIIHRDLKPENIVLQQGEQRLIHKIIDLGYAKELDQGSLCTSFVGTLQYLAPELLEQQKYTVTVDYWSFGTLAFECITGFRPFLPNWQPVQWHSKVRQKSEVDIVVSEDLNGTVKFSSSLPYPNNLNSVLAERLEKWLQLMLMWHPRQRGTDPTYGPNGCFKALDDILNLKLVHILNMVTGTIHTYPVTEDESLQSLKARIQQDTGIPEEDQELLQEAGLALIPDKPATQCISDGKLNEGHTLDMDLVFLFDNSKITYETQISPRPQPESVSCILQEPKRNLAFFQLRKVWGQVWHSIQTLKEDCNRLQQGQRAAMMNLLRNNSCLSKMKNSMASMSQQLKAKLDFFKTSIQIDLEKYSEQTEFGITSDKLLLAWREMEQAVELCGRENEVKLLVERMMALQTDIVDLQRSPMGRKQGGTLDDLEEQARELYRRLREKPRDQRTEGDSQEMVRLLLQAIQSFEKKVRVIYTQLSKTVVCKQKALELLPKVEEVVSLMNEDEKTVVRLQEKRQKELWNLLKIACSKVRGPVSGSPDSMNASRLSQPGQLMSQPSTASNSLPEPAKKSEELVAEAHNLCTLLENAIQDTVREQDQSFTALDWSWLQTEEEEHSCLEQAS

[2] = target: T2, Inhibitor of nuclear factor kappa-B kinase subunit beta (Homo sapiens) (UniProt O14920); assay: Inhibition of IKKbeta in human HeLa cells assessed as inhibition of TPA-induced NFkappaB activation at 10 uM incubated for 1 hr prior to TPA-challenge measured after 8 hrs by luciferase reporter gene assay; type: cell-based
T2 sequence (whole entry): T1 sequence (O14920 whole entry)
How it was run: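 HeLa cells transfected with an NF-κB luciferase reporter plasmid, pre-treated with inhibitor for 1 h, then stimulated with TPA (50 ng/mL) for 8 h. Luciferase activity normalized to protein content of each extract, expressed as relative luciferase units per mg versus non-treated cells; n = 3.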

[3] = target: T3, Inhibitor of nuclear factor kappa-B kinase subunit beta (Mus musculus, UniProt O88351); assay: Inhibition of IKKbeta in mouse CIA model splenocytes assessed as inhibition of TNFalpha production after 72 hrs by ELISA; type: cell-based
T3 sequence (O88351 whole entry): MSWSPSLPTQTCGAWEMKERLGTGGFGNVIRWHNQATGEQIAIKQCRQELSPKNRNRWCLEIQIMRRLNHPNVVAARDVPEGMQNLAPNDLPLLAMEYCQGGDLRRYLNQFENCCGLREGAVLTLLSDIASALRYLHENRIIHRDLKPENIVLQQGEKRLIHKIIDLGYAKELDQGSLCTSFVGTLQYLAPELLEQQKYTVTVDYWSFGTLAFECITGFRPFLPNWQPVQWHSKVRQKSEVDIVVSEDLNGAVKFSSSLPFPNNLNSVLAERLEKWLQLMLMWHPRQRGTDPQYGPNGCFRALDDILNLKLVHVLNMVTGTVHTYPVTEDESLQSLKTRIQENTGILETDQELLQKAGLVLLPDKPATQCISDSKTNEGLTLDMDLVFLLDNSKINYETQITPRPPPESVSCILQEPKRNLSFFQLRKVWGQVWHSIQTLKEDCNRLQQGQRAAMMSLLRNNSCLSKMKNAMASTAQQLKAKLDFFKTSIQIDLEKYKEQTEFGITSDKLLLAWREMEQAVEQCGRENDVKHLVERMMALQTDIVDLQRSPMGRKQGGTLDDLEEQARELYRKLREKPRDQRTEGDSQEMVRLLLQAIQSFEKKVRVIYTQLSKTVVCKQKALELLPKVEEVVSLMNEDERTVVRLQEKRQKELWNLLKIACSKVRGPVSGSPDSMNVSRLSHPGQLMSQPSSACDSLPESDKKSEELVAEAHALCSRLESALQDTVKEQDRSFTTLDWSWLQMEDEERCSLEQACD
How it was run: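 Spleens from collagen type II-immunized mice were taken 8 weeks after primary immunization. Red cells were lysed with 0.83% ammonium chloride, and cells were strained and resuspended in RPMI 1640 at 1 × 10^6 cells/well, then exposed to inhibitor for 72 h. Supernatant TNFα was measured by sandwich ELISA with an alkaline phosphatase chromogenic read at 405 nm, quantified against a recombinant murine TNFα standard curve.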

[4] = target: T4, Inhibitor of nuclear factor kappa-B kinase subunit alpha (Homo sapiens, UniProt O15111); assay: Inhibition of IKKalpha
T4 sequence (O15111 whole entry): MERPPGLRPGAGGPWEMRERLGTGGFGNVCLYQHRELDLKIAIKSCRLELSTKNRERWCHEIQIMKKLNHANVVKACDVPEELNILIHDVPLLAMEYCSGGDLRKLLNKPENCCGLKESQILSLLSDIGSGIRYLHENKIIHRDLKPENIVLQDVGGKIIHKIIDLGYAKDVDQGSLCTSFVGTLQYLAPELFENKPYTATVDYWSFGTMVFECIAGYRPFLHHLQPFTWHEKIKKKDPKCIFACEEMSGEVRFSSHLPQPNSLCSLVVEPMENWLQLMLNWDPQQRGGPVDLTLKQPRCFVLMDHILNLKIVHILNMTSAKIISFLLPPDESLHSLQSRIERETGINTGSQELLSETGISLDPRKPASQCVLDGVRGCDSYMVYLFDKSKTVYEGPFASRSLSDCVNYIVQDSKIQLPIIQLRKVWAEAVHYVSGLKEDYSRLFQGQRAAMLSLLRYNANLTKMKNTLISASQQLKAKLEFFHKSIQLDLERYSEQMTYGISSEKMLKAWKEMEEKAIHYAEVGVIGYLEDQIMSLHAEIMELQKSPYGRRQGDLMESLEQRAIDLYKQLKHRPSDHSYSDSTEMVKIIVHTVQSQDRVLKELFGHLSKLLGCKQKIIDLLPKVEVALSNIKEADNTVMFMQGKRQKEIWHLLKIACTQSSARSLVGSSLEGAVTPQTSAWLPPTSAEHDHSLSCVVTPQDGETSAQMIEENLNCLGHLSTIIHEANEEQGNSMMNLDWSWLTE

[5] = target: Mitogen-activated protein kinase 14 (Homo sapiens, UniProt Q16539); assay: Inhibition of MAPK p38alpha
[6] = target: Mitogen-activated protein kinase 11 (Homo sapiens, UniProt Q15759); assay: Inhibition of MAPK p38beta
[7] = target: Mitogen-activated protein kinase 8 (Homo sapiens, UniProt P45983); assay: Inhibition of JNK1
[8] = target: Mitogen-activated protein kinase 9 (Homo sapiens, UniProt P45984); assay: Inhibition of JNK2
[9] = target: Mitogen-activated protein kinase 10 (Homo sapiens, UniProt P53779); assay: Inhibition of JNK3
[10] = target: T2, Inhibitor of nuclear factor kappa-B kinase subunit beta (Homo sapiens); assay: Inhibition of IKKbeta using 5FAM-GRHDSGLDSMK-NH2 as substrate at 10 uM incubated for 10 mins prior to substrate addition by IMAP-TR-FRET assay

Sequence of Mitogen-activated protein kinase 10 (P53779 whole entry): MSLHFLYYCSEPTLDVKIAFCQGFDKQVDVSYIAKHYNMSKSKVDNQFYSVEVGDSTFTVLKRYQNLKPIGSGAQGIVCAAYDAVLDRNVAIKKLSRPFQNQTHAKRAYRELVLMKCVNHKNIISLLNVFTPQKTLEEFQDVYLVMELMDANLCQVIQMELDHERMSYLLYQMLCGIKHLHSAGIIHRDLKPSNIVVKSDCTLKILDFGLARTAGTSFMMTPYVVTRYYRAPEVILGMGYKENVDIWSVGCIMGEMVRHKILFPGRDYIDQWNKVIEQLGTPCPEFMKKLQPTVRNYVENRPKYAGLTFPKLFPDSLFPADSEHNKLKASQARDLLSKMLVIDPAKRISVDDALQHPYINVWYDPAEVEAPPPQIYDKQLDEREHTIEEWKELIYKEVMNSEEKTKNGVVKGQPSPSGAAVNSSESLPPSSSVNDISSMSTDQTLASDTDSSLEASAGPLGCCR
Sequence of Mitogen-activated protein kinase 11 (Q15759 whole entry): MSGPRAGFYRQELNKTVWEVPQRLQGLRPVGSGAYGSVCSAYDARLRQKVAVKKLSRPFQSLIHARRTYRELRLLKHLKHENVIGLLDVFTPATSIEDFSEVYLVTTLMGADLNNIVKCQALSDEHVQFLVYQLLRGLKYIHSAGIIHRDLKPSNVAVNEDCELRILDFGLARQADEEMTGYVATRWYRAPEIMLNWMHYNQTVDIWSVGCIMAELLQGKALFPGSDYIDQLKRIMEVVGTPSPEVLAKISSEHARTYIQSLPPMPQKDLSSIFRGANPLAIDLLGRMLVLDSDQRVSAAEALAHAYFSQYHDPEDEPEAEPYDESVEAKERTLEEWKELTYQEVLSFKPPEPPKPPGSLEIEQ
Sequence of Mitogen-activated protein kinase 14 (Q16539 whole entry): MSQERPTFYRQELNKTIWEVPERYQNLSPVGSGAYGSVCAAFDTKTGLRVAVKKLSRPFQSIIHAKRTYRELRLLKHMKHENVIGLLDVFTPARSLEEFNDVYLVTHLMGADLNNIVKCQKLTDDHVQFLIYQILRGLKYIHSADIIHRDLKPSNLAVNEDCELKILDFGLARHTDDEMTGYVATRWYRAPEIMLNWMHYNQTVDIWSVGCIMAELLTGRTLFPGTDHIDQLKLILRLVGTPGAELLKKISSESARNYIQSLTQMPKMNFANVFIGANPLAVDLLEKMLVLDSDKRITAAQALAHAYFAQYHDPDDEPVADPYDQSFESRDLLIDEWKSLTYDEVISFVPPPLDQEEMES
Sequence of Mitogen-activated protein kinase 9 (P45984 whole entry): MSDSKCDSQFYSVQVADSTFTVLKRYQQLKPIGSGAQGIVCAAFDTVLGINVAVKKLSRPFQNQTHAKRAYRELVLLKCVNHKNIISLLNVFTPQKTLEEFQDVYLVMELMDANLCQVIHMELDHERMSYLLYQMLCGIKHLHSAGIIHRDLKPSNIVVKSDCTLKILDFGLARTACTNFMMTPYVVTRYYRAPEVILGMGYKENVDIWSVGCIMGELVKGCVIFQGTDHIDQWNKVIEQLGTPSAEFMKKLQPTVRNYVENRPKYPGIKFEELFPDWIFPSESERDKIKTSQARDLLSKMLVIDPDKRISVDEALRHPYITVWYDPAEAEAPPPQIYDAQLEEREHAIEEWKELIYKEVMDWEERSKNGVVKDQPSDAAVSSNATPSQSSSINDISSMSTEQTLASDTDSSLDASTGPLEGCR
Sequence of Mitogen-activated protein kinase 8 (P45983 whole entry): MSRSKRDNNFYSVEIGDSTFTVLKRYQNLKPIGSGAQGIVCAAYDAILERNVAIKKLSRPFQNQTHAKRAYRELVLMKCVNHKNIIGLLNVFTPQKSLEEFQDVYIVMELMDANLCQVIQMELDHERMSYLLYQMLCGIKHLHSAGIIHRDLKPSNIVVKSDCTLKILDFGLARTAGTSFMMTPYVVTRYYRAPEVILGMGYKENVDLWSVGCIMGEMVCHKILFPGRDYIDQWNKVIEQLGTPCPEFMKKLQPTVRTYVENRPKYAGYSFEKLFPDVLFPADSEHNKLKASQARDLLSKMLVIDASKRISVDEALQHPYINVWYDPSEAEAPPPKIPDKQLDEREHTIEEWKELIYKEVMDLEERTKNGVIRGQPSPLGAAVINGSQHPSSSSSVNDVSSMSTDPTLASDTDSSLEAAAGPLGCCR

IC50 [1] [µM]	inhibition [2] [%]	IC50 [3] [µM]	inhibition [10] [%]	Structure (SMILES)	also measured
0.23		4	90.4	CN1CCN(CCCCOc2ccc(N3C(=O)/C(=C/c4ccc(Oc5ccc(C(N)=O)cc5)cc4)SC3=S)cc2)CC1	
0.35	65.4	2	90.1	CN1CCN(CCCOc2ccc(N3C(=O)/C(=C/c4ccc(Oc5ccc(C(N)=O)cc5)cc4)SC3=S)cc2)CC1	IC50 [4]: > 30 µM; IC50 [5]: > 30 µM; IC50 [6]: > 30 µM; IC50 [7]: > 30 µM; IC50 [8]: > 30 µM; IC50 [9]: > 30 µM
			18.6	NC(=O)c1ccccc1Oc1ccc(/C=C2\SC(=S)N(c3ccc(OCCCN4CCCCC4)cc3)C2=O)cc1	
6.3	57	7	57.3	NC(=O)c1cccc(Oc2ccc(/C=C3\SC(=S)N(c4ccc(OCCCN5CCCC5)cc4)C3=O)cc2)c1	
6.3	42.1	30	83	NC(=O)c1cccc(Oc2ccc(/C=C3\SC(=S)N(c4ccc(OCCCN5CCCCC5)cc4)C3=O)cc2)c1	
4.2	48.2	30	81.2	NC(=O)c1ccc(Oc2ccc(/C=C3\SC(=S)N(c4ccc(OCCCN5CCCCC5)cc4)C3=O)cc2)cc1	
0.16			89.3	CN1CCN(CCCCCOc2ccc(N3C(=O)/C(=C/c4ccc(Oc5ccc(C(N)=O)cc5)cc4)SC3=S)cc2)CC1	
			21.3	NC(=O)c1ccccc1Oc1ccc(/C=C2\SC(=S)N(c3ccc(OCCCN4CCCC4)cc3)C2=O)cc1	
			48.8	NC(=O)c1cccc(Oc2ccc(/C=C3\SC(=S)N(c4ccc(OCCCN5CCOCC5)cc4)C3=O)cc2)c1	
1.5	58.5	5	85.3	NC(=O)c1ccc(Oc2ccc(/C=C3\SC(=S)N(c4ccc(OCCCN5CCCC5)cc4)C3=O)cc2)cc1	IC50 [4]: > 30 µM; IC50 [5]: > 30 µM; IC50 [6]: > 30 µM; IC50 [7]: > 30 µM; IC50 [8]: > 30 µM; IC50 [9]: > 30 µM

Second part, the compound before the results:

Structure (SMILES)	IC50 [1] [µM]	inhibition [2] [%]	IC50 [3] [µM]	inhibition [10] [%]	also measured
CN1CCN(CCCOc2ccc(N3C(=O)/C(=C/c4ccc(Oc5cccc(C(N)=O)c5)cc4)SC3=S)cc2)CC1	1.5	64.7	5	86.8	IC50 [4]: > 30 µM; IC50 [5]: > 30 µM; IC50 [6]: > 30 µM; IC50 [7]: > 30 µM; IC50 [8]: > 30 µM; IC50 [9]: > 30 µM
CCN(CC)CCCOc1ccc(N2C(=O)/C(=C/c3ccc(C(N)=O)cc3)SC2=S)cc1				15.5	
CCN(CC)CCCOc1ccc(N2C(=O)/C(=C/c3ccc(-c4cccc(C(N)=O)c4)o3)SC2=S)cc1	5.7	59.1		87.1	
CCN(CC)CCCOc1ccc(N2C(=O)/C(=C/c3ccc(Oc4ccc(C(N)=O)cc4)cc3)SC2=S)cc1	2.6	46.6	8	95.7	
CCN(CC)CCCOc1ccc(N2C(=O)/C(=C/C=C(c3ccccc3)c3ccccc3)SC2=S)cc1	14.1			52.6	
CCN(CC)CCOc1ccc(N2C(=O)/C(=C/c3ccc(Oc4ccccc4C(N)=O)cc3)SC2=S)cc1				1.6	
CCN(CC)CCOc1ccc(N2C(=O)/C(=C/c3ccc(Oc4cccc(C(N)=O)c4)cc3)SC2=S)cc1		57	7	17.1	
CCN(CC)CCCOc1ccc(N2C(=O)/C(=C/c3ccc(-c4ccc(C(N)=O)cc4)o3)SC2=S)cc1	3.3	57.4		77.2	
NC(=O)c1cccc(-c2ccc(/C=C3\SC(=S)N(c4ccc(OCCCN5CCOCC5)cc4)C3=O)o2)c1				2.1	
CN1CCN(CCCOc2ccc(N3C(=O)/C(=C/c4ccc(Oc5ccccc5C(N)=O)cc4)SC3=S)cc2)CC1	8.5	42.4	12	52.7	
CCN(CC)CCCOc1ccc(N2C(=O)/C(=C/C=C/c3ccc(N(C)C)cc3)SC2=S)cc1				28.1	
CCN(CC)CCCOc1ccc(N2C(=O)/C(=C/c3ccc(Oc4cccc(C(N)=O)c4)cc3)SC2=S)cc1	7.3	39.3	10	84.9	
CCN(CC)CCCOc1ccc(N2C(=O)/C(=C/c3ccc(O)cc3)SC2=S)cc1	23.6			56	
CCN(CC)CCCOc1ccc(N2C(=O)/C(=C/c3ccc(Cl)c(Cl)c3)SC2=S)cc1	9.3			61.8	
CCN(CC)CCCOc1ccc(N2C(=O)/C(=C/c3ccc4ccccc4c3)SC2=S)cc1				23.4	
CCN(CC)CCCOc1ccc(N2C(=O)/C(=C/c3ccncc3)SC2=S)cc1				3.2	
N#Cc1c(C2CCCNC2)cc(-c2ccccc2O)nc1N (stereo not drawn)	0.17	73.9	1.8	88.7	IC50 [4]: 0.64 µM
CCN(CC)CCCOc1ccc(N2C(=O)/C(=C/c3c(Cl)cccc3Cl)SC2=S)cc1				3.4	
CCN(CC)CCOc1ccc(N2C(=O)/C(=C/c3ccc(Oc4ccc(C(N)=O)cc4)cc3)SC2=S)cc1	8.7	58.5	8	62.6	
CCN(CC)CCCOc1ccc(N2C(=O)/C(=C/c3ccc(Oc4ccccc4C(N)=O)cc3)SC2=S)cc1				4.8	
CCN(CC)CCCOc1ccc(N2C(=O)/C(=C/c3ccc(Oc4ccc(Cl)cc4)cc3)SC2=S)cc1	15.6	71.4	13	36.5	
